Experimental findings from ChEMBL document CHEMBL1134075, “Synthesis and hydrolytic stability studies of albendazole carrier prodrugs” (Bioorg Med Chem Lett, 2001) are described below.

For orientation: logP means the decadic logarithm of the partition coefficient of the neutral form, usually between octanol and water. One may read the half-life as how long it takes for the measured level to halve. Read a high half-life as slow loss.

Series [1] is described as follows: Partition coefficient (logP). The series is classed as physicochemical. The following applies: octanol/water. Put shortly: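 Determined by RP-HPLC. log K = log[(tr − t0)/t0], with t0 the elution time of methanol. log K0 at 0% methanol was obtained by linear regression of log K versus percent methanol, using standards.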
Series [2] in a line: Half life of the in human plasma. The class given is ADME, cell-free. Put shortly: (§1)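 Incubation at 37 °C in 80% human plasma, initial 4×10^-4 M (1% methanol). Plasma samples withdrawn at various times were extracted on a C18 cartridge, and appearance of albendazole was followed by HPLC. First-order k_obs came from the slope of log % formed albendazole versus time, and t1/2 = 0.693/k_obs. Mean ± SD.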

Series [3] can be described thus: First order rate constant, k was determined in human plasma. The series is classed as ADME, cell-free. Put shortly:
as §1

A short description of series [4]: First order rate constant, k was determined in pig liver Esterase. The class given is ADME, tissue-based, Sus scrofa. Put shortly:
(§2)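 Pig liver esterase used in place of plasma, at 37 °C with initial 4×10^-4 M (1% methanol). Samples were C18-extracted over time and albendazole formation was tracked by HPLC. k_obs was taken from the slope of log % formed albendazole versus time, and t1/2 = 0.693/k_obs. Mean ± SD.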

A short description of series [5]: Half life of the in pig liver Esterase. The series is classed as ADME, Sus scrofa. Put shortly: as §2
Series [6] can be described thus: Half life of the at pH 5.0. The class given is ADME. Put shortly:
(§3)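 Buffer hydrolysis at 37 °C in HCl, acetate, phosphate or borate buffers. Methanolic stock was added to preheated buffer in screw-capped tubes, giving about 4×10^-4 M final (1% methanol). Samples were taken at intervals and chromatographed immediately by HPLC. First-order k_obs came from the slope of log % formed albendazole versus time, and t1/2 = 0.693/k_obs.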

Series [7] can be described thus: Half life of the at pH 7.4. The class given is ADME. Put shortly: as §3
Series [8] can be described thus: First order rate constant, k was determined at pH 5.0. The class given is ADME. In outline: as §3
Series [9] in a line: First order rate constant, k was determined at pH 7.4. The series is classed as ADME. Put shortly:
as §3

Series [10] can be described thus: First order rate constant, k was determined at pH 1. The class given is ADME. Put shortly: as §3
Series [11] can be described thus: First order rate constant, k was determined at pH 2. The class given is ADME. Put shortly: as §3
Series [12] is described as follows: First order rate constant, k was determined at pH 3. The class given is ADME. Put shortly:
as §3

The nature of series [13]: First order rate constant, k was determined at pH 4. The class given is ADME. Put shortly:
as §3

Series [14] can be described thus: First order rate constant, k was determined at pH 5. The class given is ADME. In outline: as §3
Series [15] in a line: First order rate constant, k was determined at pH 6. The series is classed as ADME. In outline:
as §3

A short description of series [16]: First order rate constant, k was determined at pH 8. The class given is ADME. Put shortly: as §3
Series [17] is described as follows: First order rate constant, k was determined at pH 9. The class given is ADME. Put shortly: as §3

`CCCSc1ccc2c(c1)nc(NC(=O)OC)n2C(C)=O` registered a logP in series [1] of 2.82.
In turn, `CCCSc1ccc2c(c1)nc(NC(=O)OC)n2C(=O)CCC` came in with a logP in series [1] of 3.92.
Same read-out and setting: to `CCCSc1ccc2c(c1)nc(NC(=O)OC)n2C(=O)CC` belongs 3.17.
Turning to `CCCSc1ccc2c(c1)nc(NC(=O)OC)n2C(=O)OCC`, the half-life in series [2] turned out to be 0.139 h; in series [5], 0.115 h; in series [6], 5.27 h; in series [7] it was 2.02 h. Further, the k in series [3] is recorded as 83.29 10e-3 min-1; in series [4], 100.14 10e-3 min-1; in series [8], 2.19 10e-3 min-1; in series [9] it was 5.73 10e-3 min-1. The compound further yielded a logP in series [1] of 3.92.
With `CCCSc1ccc2nc(NC(=O)OC)n(C(=O)OCC)c2c1`, the half-life in series [2] was determined as 0.12 h; in [5], 0.117 h; in series [6] it was 2.74 h; in series [7], 2 h. The k was 96.33 10e-3 min-1 in series [3], 99.14 10e-3 min-1 in [4], 4.21 10e-3 min-1 in [8] and 5.78 10e-3 min-1 in series [9]. The compound further came in with a logP in [1] of 3.19.
Consider `CCCSc1ccc2c(c1)nc(NC(=O)OC)n2COC(=O)c1ccc(N)cc1.Cl`, for which the half-life in [2] came to 0.929 h; in [5], 0.755 h; in series [6], 3.84 h; in series [7] it was 2.05 h. In addition, the k was 12.43 10e-3 min-1 in [3]; 15.29 10e-3 min-1 in series [4]; 0.3203 min⁻¹ in series [10]; 0.2826 min⁻¹ in [11]; 0.0323 min⁻¹ in series [12]; 0.0087 min⁻¹ in series [13]. For the same compound, the k is 0.003 min⁻¹ in [14]; 3.01 10e-3 min-1 in series [8]; 0.0036 min⁻¹ in series [15]; 1.8066 min⁻¹ in series [16]; 8 min⁻¹ in [17]. Further, in [1], the logP was found to be 2.91.
The compound `CCCSc1ccc2nc(NC(=O)OC)[nH]c2c1` [ALBENDAZOLE] displayed a logP in [1] of 3.07.
